From ChEMBL document CHEMBL3621164, “Discovery of Triazole CYP11B2 Inhibitors with in Vivo Activity in Rhesus Monkeys” (ACS Med Chem Lett, 2015)

Columns and labels:
[1] = Lipophilicity, log D of the compound by HPLC; format: physicochemical
Outline: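 Lipophilicity determined experimentally by HPLC.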

Rattus norvegicus = assay: Dose normalized AUC in Sprague-Dawley rat at 2 mg/kg, po administered through gavage; format: ADME, organism-based; conditions: in vivo
[2] = Half life in Sprague-Dawley rat at 2 mg/kg, po administered through gavage by LC/MS/MS method; format: ADME, organism-based; conditions: in vivo
Aromatase = biological target: T1, Aromatase (Homo sapiens, UniProt P11511); assay: Inhibition of human CYP19
T1 sequence (P11511 whole entry): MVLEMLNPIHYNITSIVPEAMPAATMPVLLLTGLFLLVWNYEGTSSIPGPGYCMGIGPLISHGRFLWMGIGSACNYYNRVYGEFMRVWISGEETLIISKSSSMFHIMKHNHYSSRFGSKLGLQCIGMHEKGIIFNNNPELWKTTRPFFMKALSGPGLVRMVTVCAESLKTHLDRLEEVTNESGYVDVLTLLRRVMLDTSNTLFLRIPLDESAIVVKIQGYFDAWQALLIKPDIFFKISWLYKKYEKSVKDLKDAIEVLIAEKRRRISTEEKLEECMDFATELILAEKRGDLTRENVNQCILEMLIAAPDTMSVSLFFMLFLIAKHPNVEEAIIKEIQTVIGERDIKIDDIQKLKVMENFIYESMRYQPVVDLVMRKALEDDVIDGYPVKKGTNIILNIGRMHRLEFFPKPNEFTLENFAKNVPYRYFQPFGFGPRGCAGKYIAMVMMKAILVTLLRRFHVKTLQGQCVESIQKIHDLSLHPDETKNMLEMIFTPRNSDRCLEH

[3] = Intrinsic clearance in rhesus monkey liver microsomes by LC/MS method; format: ADME, Macaca mulatta
[4] = Plasma clearance in rhesus monkey at 2 mg/kg administered through gavage by LC-MS/MS method; format: ADME, organism-based, Macaca mulatta; conditions: po
[5] = Half life in rhesus monkey at 2 mg/kg administered through gavage; format: ADME, organism-based, Macaca mulatta; conditions: in vivo, po
[6] = biological target: T2, Cytochrome P450 11B2, mitochondrial (Rattus norvegicus, UniProt P30099); assay: Inhibition of rat CYP11B2 expressed in V79 cells assessed as aldosterone level after 3 hrs by HTRF assay in presence of 500 nM 11-deoxycorticosterone; format: cell-based; conditions: v79, 3 h
T2 sequence (P30099 whole entry): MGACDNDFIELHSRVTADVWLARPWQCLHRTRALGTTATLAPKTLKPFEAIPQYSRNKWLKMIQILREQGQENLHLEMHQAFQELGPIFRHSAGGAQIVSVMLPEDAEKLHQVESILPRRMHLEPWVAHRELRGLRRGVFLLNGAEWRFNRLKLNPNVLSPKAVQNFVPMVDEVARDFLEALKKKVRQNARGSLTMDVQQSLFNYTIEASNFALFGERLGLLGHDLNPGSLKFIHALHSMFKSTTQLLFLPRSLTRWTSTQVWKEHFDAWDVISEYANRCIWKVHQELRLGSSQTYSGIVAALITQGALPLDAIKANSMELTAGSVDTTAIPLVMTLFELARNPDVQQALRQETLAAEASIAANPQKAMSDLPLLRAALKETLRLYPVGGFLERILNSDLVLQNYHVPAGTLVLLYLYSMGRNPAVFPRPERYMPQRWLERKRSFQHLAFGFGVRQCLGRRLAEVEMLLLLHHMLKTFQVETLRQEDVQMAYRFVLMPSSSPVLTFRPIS

Question: What does the source list for Cc1nnc2n1-c1ccc(-c3cncc([C@](C)(O)C(F)(F)F)c3)cc1CC2?
Answer: logD [1]: 1.2; AUC/dose (Rattus norvegicus): 1.88 µM·kg·h/mg; half-life [2]: 1.2 h; IC50 (Aromatase): > 30 µM; CLint scaled [3]: < 1.2 L/h/kg; CL/F [4]: 0.18 L/h/kg; half-life [5]: 7.8 h; inhibition (INH) [6]: Active
